Measurements published in ChEMBL document CHEMBL4715780, “Biological evaluation of tetracationic compounds based on two 1,4-diazabicyclo[2.2.2]octane moieties connected by different linkers” (Bioorg Med Chem, 2016).
Converted amounts (≈) assume the structure as drawn.

What was measured:
[1] = Selectivity index, ratio of CC50 for HEK293T cells assessed as reduction in cell viability measured after 24 hrs by MTT assay to MIC for Enterococcus faecalis ATCC 51299 assessed as bacterial growth inhibition by CLSI protocol based serial microdilution method; type: toxicity; conditions: human, read-out: Selectivity Index
[2] = Selectivity index, ratio of CC50 for HEK293T cells assessed as reduction in cell viability measured after 24 hrs by MTT assay to MIC for Salmonella enterica ATCC 14028 assessed as bacterial growth inhibition by CLSI protocol based serial microdilution method; type: toxicity; conditions: human, read-out: Selectivity Index
[3] = system: Escherichia coli; test: Antibacterial activity against Escherichia coli ATCC 25922 assessed as bacterial growth inhibition by CLSI protocol based serial microdilution method; type: functional
[4] = system: Candida albicans; test: Antifungal activity against Candida albicans CEMTC 34 assessed as fungal growth inhibition by CLSI protocol based serial microdilution method; type: functional
How it was run: (§1)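 Candida albicans grown in Sabouraud dextrose broth with two-fold serial compound dilutions from water stocks; final inoculum about 5 × 10⁵ CFU/mL. Incubated at 37 °C with orbital shaking (580 rpm). MIC is the lowest concentration preventing growth, by absorbance at 595 nm. MFC is the lowest concentration with no visible growth. Duplicates in two separate experiments.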

[5] = system: Pseudomonas aeruginosa; test: Antibacterial activity against Pseudomonas aeruginosa ATCC 9027 assessed as concentration required to inhibit visible growth by CLSI protocol based serial microdilution method; type: functional
[6] = system: Proteus vulgaris; test: Antibacterial activity against Proteus vulgaris ATCC 6380 assessed as bacterial growth inhibition by CLSI protocol based serial microdilution method; type: functional
[7] = system: Salmonella typhimurium; test: Antibacterial activity against Salmonella enterica ATCC 14028 assessed as concentration required to inhibit visible growth by CLSI protocol based serial microdilution method; type: functional, Salmonella enterica subsp. enterica serovar Typhimurium
[8] = Selectivity index, ratio of CC50 for HEK293T cells assessed as reduction in cell viability measured after 24 hrs by MTT assay to MIC for Escherichia coli ATCC 25922 assessed as bacterial growth inhibition by CLSI protocol based serial microdilution method; type: toxicity; conditions: human, read-out: Selectivity Index
[9] = system: Staphylococcus aureus; test: Antibacterial activity against […] Staphylococcus aureus ATCC 25923 assessed as bacterial growth inhibition by CLSI protocol based serial microdilution method; type: functional
[10] = Selectivity index, ratio of CC50 for HEK293T cells assessed as reduction in cell viability measured after 24 hrs by MTT assay to MIC for Staphylococcus aureus ATCC 25923 assessed as bacterial growth inhibition by CLSI protocol based serial microdilution method; type: toxicity; conditions: human, read-out: Selectivity Index
[11] = system: Enterococcus faecalis; test: Antibacterial activity against Enterococcus faecalis ATCC 51299 assessed as concentration required to inhibit visible growth by CLSI protocol based serial microdilution method; type: functional
[12] = Cytotoxicity against human MCF7 cells assessed as reduction in cell viability measured after 24 hrs by MTT assay; type: cell-based
How it was run: (§2)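 HEK293T or MCF-7 cells in IMDM with 10% FBS, seeded at 20,000 per well and grown overnight. Compounds at […] in fresh medium for 24 h at 37 °C, 5% CO₂. MTT then added for 4 h, precipitate dissolved overnight in SDS-HCl, absorbance read at 570 nm. Viability expressed relative to untreated cells, giving CC₅₀. Duplicate wells, at least two independent repeats.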

[13] = system: Escherichia coli; test: Antibacterial activity against Escherichia coli ATCC 25922 assessed as concentration required to inhibit visible growth by CLSI protocol based serial microdilution method; type: functional
[14] = system: Influenza A virus; test: Antiviral activity against Influenza A virus (A/Puerto Rico/8/34 (H1N1) infected in MDCK cells assessed as decrease in viral titer preincubated for 1 hr followed by viral infection and cultivated for 48 hrs followed by supernatant transferred to chicken erythrocyte for 1 hr followed by measuring ability to cause positive hemagglutination; type: functional, organism-based; conditions: A/Puerto Rico/8/1934(H1N1)
How it was run: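 MDCK monolayers in MEM were pre-incubated with compound for 1 h at 37 °C, then infected with 10-fold virus dilutions (10⁻¹–10⁻⁶) and held 48 h at 37 °C, 5% CO₂. Supernatant was mixed with an equal volume of 1% chicken erythrocytes, 60 min at room temperature. Titre was taken from the highest dilution giving full agglutination (log₁₀ EID₅₀). Triplicate per concentration.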

[15] = system: Salmonella typhimurium; test: Antibacterial activity against Salmonella enterica ATCC 14028 assessed as bacterial growth inhibition by CLSI protocol based serial microdilution method; type: functional, Salmonella enterica subsp. enterica serovar Typhimurium
[16] = Cytotoxicity against HEK293T cells assessed as reduction in cell viability measured after 24 hrs by MTT assay; type: cell-based, HEK-293T; conditions: human; how it was run: as §2
[17] = Selectivity index, ratio of CC50 for HEK293T cells assessed as reduction in cell viability measured after 24 hrs by MTT assay to MIC for Citrobacter freundii ATCC 8090 assessed as bacterial growth inhibition by CLSI protocol based serial microdilution method; type: toxicity; conditions: human, read-out: Selectivity Index
[18] = system: Staphylococcus aureus; test: Antibacterial activity against […] Staphylococcus aureus ATCC 25923 assessed as concentration required to inhibit visible growth by CLSI protocol based serial microdilution method; type: functional
[19] = Selectivity index, ratio of CC50 for HEK293T cells assessed as reduction in cell viability measured after 24 hrs by MTT assay to MIC for Pseudomonas aeruginosa ATCC 9027 assessed as bacterial growth inhibition by CLSI protocol based serial microdilution method; type: toxicity; conditions: human, read-out: Selectivity Index
[20] = system: Pseudomonas aeruginosa; test: Antibacterial activity against Pseudomonas aeruginosa ATCC 9027 assessed as bacterial growth inhibition by CLSI protocol based serial microdilution method; type: functional
[21] = Selectivity index, ratio of CC50 for HEK293T cells assessed as reduction in cell viability measured after 24 hrs by MTT assay to MIC for Proteus vulgaris ATCC 6380 assessed as bacterial growth inhibition by CLSI protocol based serial microdilution method; type: toxicity; conditions: human, read-out: Selectivity Index
[22] = system: Citrobacter freundii; test: Antibacterial activity against Citrobacter freundii ATCC 8090 assessed as bacterial growth inhibition by CLSI protocol based serial microdilution method; type: functional
[23] = system: Enterococcus faecalis; test: Antibacterial activity against Enterococcus faecalis ATCC 51299 assessed as bacterial growth inhibition by CLSI protocol based serial microdilution method; type: functional
[24] = Selectivity index, ratio of CC50 for HEK293T cells assessed as reduction in cell viability measured after 24 hrs by MTT assay to MIC for Candida albicans CEMTC 34 assessed as bacterial growth inhibition by CLSI protocol based serial microdilution method; type: toxicity; conditions: human, read-out: Selectivity Index
How it was run: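 SI = CC₅₀ (HEK293T) / MIC. HEK293T cells were seeded at 20,000/well overnight, then exposed to 10–250 µg/mL in IMDM with 10% FBS for 24 h. MTT was added for 4 h, solubilised with SDS-HCl, and read at 570 nm; duplicates, ≥2 independent runs. MIC came from two-fold dilutions in Sabouraud dextrose broth at ~5 × 10⁵ CFU/mL, 37 °C with shaking, read at 595 nm, in duplicate.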

[25] = Selectivity index, ratio of CC50 for MDCK cells to EC50 for Influenza A virus (A/Puerto Rico/8/34 (H1N1)) infected in MDCK cells; type: toxicity, cell-based; conditions: dog, read-out: Ratio CC50/EC50
How it was run: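 Ratio of CC₅₀ to EC₅₀, both in MDCK cells, with cytotoxicity run in parallel with the antiviral assay. EC₅₀ is the concentration halving virus production (0.3 log₁₀ EID₅₀ titre drop). It was obtained after 1 h compound pre-incubation, infection, 48 h at 37 °C, and hemagglutination read-out with 1% chicken erythrocytes.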

[26] = system: Candida albicans; test: Antifungal activity against Candida albicans CEMTC 34 assessed as concentration required to inhibit visible growth by CLSI protocol based serial microdilution method; type: functional; how it was run: as §1
[27] = system: Proteus vulgaris; test: Antibacterial activity against Proteus vulgaris ATCC 6380 assessed as concentration required to inhibit visible growth by CLSI protocol based serial microdilution method; type: functional
[28] = Cytotoxicity against MDCK cells assessed as cell death incubated for 48 hrs by MTT assay; type: cell-based, Canis lupus familiaris; conditions: dog
[29] = system: Citrobacter freundii; test: Antibacterial activity against Citrobacter freundii ATCC 8090 assessed as concentration required to inhibit visible growth by CLSI protocol based serial microdilution method; type: functional

Structure (SMILES)	MIC [3] [µg/mL]	MIC [4] [µg/mL]	MBC [5] [µg/mL]	MIC [6] [µg/mL]	MBC [7] [µg/mL]	MIC [9] [µg/mL]	MBC [11] [µg/mL]	CC50 at 24 h [12] [µg/mL]	MBC [13] [µg/mL]	EC50 [14] [µg/mL]	MIC [15] [µg/mL]	MBC [18] [µg/mL]	MIC [20] [µg/mL]	MIC [22] [µg/mL]	MIC [23] [µg/mL]	selectivity ratio [25]	MFC [26] [µg/mL]	MBC [27] [µg/mL]	CC50 at 48 h [28] [µg/mL]	MBC [29] [µg/mL]	further results
CCCCCCCCCCCC[N+]12CC[N+](C/C=C/C[N+]34CC[N+](CCCCCCCCCCCC)(CC3)CC4)(CC1)CC2	3.1	12.5	3.1	100	3.1	1.2	1.6	8	3.1	2.6	16	1.6	1.6	1.6	1.6	3	12.5	> 100	6.8	3.1	selectivity ratio at 24 h [1]: 6; selectivity ratio at 24 h [2]: 6; selectivity ratio at 24 h [8]: 3; selectivity ratio at 24 h [10]: 8; CC50 at 24 h [16]: 10 µg/mL; selectivity ratio at 24 h [17]: 6; selectivity ratio at 24 h [19]: 6; selectivity ratio at 24 h [21]: < 1; selectivity ratio at 24 h [24]: < 1
CCCCCCCCCCCC[N+]12CC[N+](Cc3cccc(-c4ccccc4C[N+]45CC[N+](CCCCCCCCCCCC)(CC4)CC5)c3)(CC1)CC2	1.6	1.6	6.3	50	3.1	0.6	1.6		3.1		1.6	1.2	3.1	1.6	0.8		6.3	100		1.6	
CCCCCCCCCCCC[N+]12CC[N+](Cc3nnn(CCCCC(=O)OC)c3C[N+]34CC[N+](CCCCCCCCCCCC)(CC3)CC4)(CC1)CC2.[Cl-].[Cl-].[Cl-].[Cl-]	3.1	6.3	12.5	100	3.1	1.6	3.1		3.1	> 11	3.1	3.1	6.3	1.6	1.6	< 2	12.5	> 100	20.6	3.1	
Clc1ccccc1C(c1ccccc1)(c1ccccc1)n1ccnc1 [CLOTRIMAZOLE]		400 (≈ 1160 µM)						5 (≈ 14.5 µM)									400 (≈ 1160 µM)				CC50 at 24 h [16]: 7 µg/mL (≈ 20.3 µM); selectivity ratio at 24 h [24]: < 1
CCCCCCCCCCCC[N+]12CC[N+](CCCCCCCC[N+]34CC[N+](CCCCCCCCCCCC)(CC3)CC4)(CC1)CC2	1.6	6.3	6.3	100	6.3	0.6	1.6		3.1	2.2	3.1	1.6	3.1	3.1	1.6	2	12.5	> 100	4.5	6.3	
O=C(O)c1cn(C2CC2)c2cc(N3CCNCC3)c(F)cc2c1=O [CIPROFLOXACIN]								60 (≈ 181 µM)													CC50 at 24 h [16]: > 60 µg/mL
CCCCCCCCCCCC[N+]12CC[N+](CCNCC[N+]34CC[N+](CCCCCCCCCCCC)(CC3)CC4)(CC1)CC2.[Cl-].[Cl-].[Cl-].[Cl-]	16	12.5	6.3	50	3.1	0.6	1.6		3.1	2.2	1.6	12	1.6	3.1	0.8	4	12.5	50	7.7	3.1	
CCCCCCCCCCCC[N+]12CC[N+](Cc3nnn(CCCCCN=[N+]=[N-])c3C[N+]34CC[N+](CCCCCCCCCCCC)(CC3)CC4)(CC1)CC2.[Cl-].[Cl-].[Cl-].[Cl-]	1.6	12.5	6.3	50	3.1	1.6	1.6		3.1	4.2	1.6	3.1	3.1	1.6	1.6	3	12.5	> 100	12.9	3.1	
C#CCOCCCCCN(CC[N+]12CC[N+](CCCCCCCCCCCC)(CC1)CC2)CC[N+]12CC[N+](CCCCCCCCCCCC)(CC1)CC2.[Cl-].[Cl-].[Cl-].[Cl-]	3.1	25	12.5	100	3.1	1.6	3.1		3.1	10	3.1	3.1	6.3	3.1	1.6	1	25	> 100	14.9	3.1	
CCOC(=O)C1=C[C@@H](OC(CC)CC)[C@H](NC(C)=O)[C@@H](N)C1 [OSELTAMIVIR]										0.3 (≈ 0.96 µM)						1000			300 (≈ 960 µM)		
